HSV augment – increases HSV replication in cells; HSV replication augmentation in cells, fold increase; maximum fold increase; 220,000 compounds, 0.005% hits; AID 1956; in the data active = maximum fold increase above about 1.5; inconclusive = no clear call, values can overlap the other calls; tested in PC3 cells
Dynein cargo inh – blocks dynein driven cargo transport along microtubules; 3617.4 mouse cells, GR-EGFP nuclear translocation imaging; test concentration mostly 20 µM; stimulated with dexamethasone, 1 µM; stronger effect = lower value; z-score, hits read low; 220,000 compounds, 0.47% hits; AID 1381;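 active = plate z-score of nuclear minus cytoplasmic receptor signal below a set negative limit, without overly bright fluorescence or cell loss, cut at about -3.5 in these data, passing the limit was not always enough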;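 also: z-score of nuclear minus cytoplasmic ring GR-EGFP intensity difference per well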
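Buffer or medium – tet-free medium with charcoal-stripped serum · Signal – automated 10x imaging of fixed Hoechst-stained cells · Also added – dexamethasone agonist, 1.0 µM final, for 30 min · Incubation – induction 48 h, compound 1 h, agonist 30 min · Read-out – GR-EGFP nuclear translocation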
INS promoter inh – TRM-6 insulin promoter activity inhibition; TRM-6 cells (human fetal islet line), insulin promoter-eGFP reporter, imaging; reporter expression induced with tamoxifen; inhibition, % at 2 µM; 130,000 compounds, 0.9% hits; AID 1273;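 active = inhibition above the mean plus 3 SD, with well images judged a real hit on visual review, cut at about 60% in these data, passing the limit was not always enough; inconclusive = inhibition over the cutoff but images rejected on review; inactive = inhibition not above the cutoff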
Ins promoter up – MIN6 insulin promoter up-regulation. MIN6 insulin promoter-GFP reporter, high-content imaging; stronger effect = higher value. z-score at 5 µM. 190,000 compounds, 0.3% hits. AID 1625;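 active = z-score above 3 at 5 µM with at least 500 cells counted in the well; inconclusive = wells under 500 cells, flagged as cytotoxic or low count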
Autophagy HCS – autophagy modulation, high-content screen; MEF GFP-LC3 puncta imaging; test concentration mostly 10 µM; calls only at 10 µM (by protocol); 190,000 compounds, 0.98% hits;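 active = percentage of spot-positive cells more than 3 SD above its plate mean, without a fluorescence outlier flag or 80% toxicity; inconclusive = no clear call, values can overlap the other calls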
Furin inh – blocks human furin protease activity. purified furin, fluorogenic substrate cleavage. inhibition, % at 20 µM or 30 µM. 220,000 compounds, 0.061% hits. AID 463115; in the data active = inhibition above about 25%
Target sequence (P09958 108-714 limits assumed): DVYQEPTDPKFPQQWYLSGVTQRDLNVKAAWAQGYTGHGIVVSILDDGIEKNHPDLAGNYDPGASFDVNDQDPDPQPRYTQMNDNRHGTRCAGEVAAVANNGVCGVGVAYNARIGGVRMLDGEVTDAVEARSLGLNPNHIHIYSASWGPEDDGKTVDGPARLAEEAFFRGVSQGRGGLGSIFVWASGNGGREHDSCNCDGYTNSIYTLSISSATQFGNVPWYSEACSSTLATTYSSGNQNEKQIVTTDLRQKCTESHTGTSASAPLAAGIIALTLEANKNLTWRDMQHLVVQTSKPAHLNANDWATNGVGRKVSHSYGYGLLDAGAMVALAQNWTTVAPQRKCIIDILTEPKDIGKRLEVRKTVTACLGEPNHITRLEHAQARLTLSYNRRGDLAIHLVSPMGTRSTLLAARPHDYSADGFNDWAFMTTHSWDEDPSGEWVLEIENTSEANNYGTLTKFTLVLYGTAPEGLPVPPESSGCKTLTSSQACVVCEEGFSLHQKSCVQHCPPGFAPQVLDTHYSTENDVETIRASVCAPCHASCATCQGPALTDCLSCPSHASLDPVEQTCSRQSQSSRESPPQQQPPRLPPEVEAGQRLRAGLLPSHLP
Dynein confirm – dynein cargo transport inhibition, confirmation; shares compounds with Dynein cargo inh; 3617.4 GR-EGFP nuclear translocation imaging, dexamethasone-induced; calls only at 20 µM; 1,000 compounds, 69% hits; AID 463116;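 active = inhibition of receptor movement into the nucleus at or above a set limit in both runs, with normal cell brightness and cell count; inconclusive = limit reached in only one run, brightness and count normal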;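 also: dexamethasone at 1 µM final in well for 30 min; nuclear minus cytoplasmic GR-EGFP mean intensity difference in channel 2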
Each line names hits and unclear results; the compound was inactive in the other large screens (follow-up assays come after a bar, where shown); ! = not confirmed by another sample. This is a sample that favours compounds with a hit; in the whole collection about 2% have one here.

O=c1c(Cl)nc2cc(Cl)ccc2n1CCNc1ncc(C(F)(F)F)cc1Cl	Dynein cargo inh -4.49, Autophagy HCS active | Dynein confirm inactive
COc1ccc(-c2nnn(CC(=O)N3CCN(c4ccccc4OC)CC3)n2)cc1	Autophagy HCS active (no result: Ins promoter up)
S=C(Nc1ccc2[nH]ccc2c1)NC1CCCCC1	none (no result: INS promoter inh, Autophagy HCS)
COC(=O)C(=CC(=CN(C)C)C=C(C(=O)OC)C(=O)OC)C(=O)OC	none (no result: INS promoter inh, Autophagy HCS)
Nc1cccc2c1C(=O)N(C(=O)/C=C/c1cccc(F)c1)C2=O	Dynein cargo inh -4.3 | Dynein confirm active
CC1(C)CC(=O)C(C=NCCN2CCN(C3CC(=O)N(c4ccc(Br)cc4)C3=O)CC2)=C(O)C1 (stereo not given)	none (no result: Ins promoter up)
CC(C)CCN(C(=O)Cc1ccc(Cl)c(Cl)c1)c1c(N)n(Cc2ccccc2)c(=O)[nH]c1=O	none (no result: INS promoter inh)
Cc1ccnc(SCc2cc(=O)c(OC(=O)c3cc([N+](=O)[O-])ccc3Cl)co2)n1	Dynein cargo inh -4.68 | Dynein confirm active
CCC(=O)OCCNc1cc(SCCC(=O)OC)c2nonc2c1[N+](=O)[O-]	Dynein cargo inh -5.6 | Dynein confirm active
Fc1ccccc1-c1csc(=Nc2cccnc2)n1CCCn1ccnc1	none
Nc1cccc2c1C(=O)N(C(=O)/C=C/c1cccc(Br)c1)C2=O	Dynein cargo inh -4.9 (no result: INS promoter inh, Autophagy HCS) | Dynein confirm active
CCOc1ccccc1-n1c(SCC(=O)Nc2ccc(CC)cc2)nc2n[nH]c(C)c2c1=N	none
CC(C)NC(=S)N1CCN(c2ncccn2)CC1	none
O=C(Nc1ccc(C2SCCS2)cc1)c1ccccc1	none (no result: INS promoter inh, Autophagy HCS)
Nc1nc2ccc(S(=O)(=O)N3CCCCC3)cc2s1	Dynein cargo inh -4.14 (no result: INS promoter inh) | Dynein confirm inactive
Cc1[nH]n(-c2ncc(-c3ccc(Cl)cc3)s2)c(=O)c1C(c1ccc(Cl)cc1)C(C#N)C#N (stereo not given)	Dynein cargo inh -3.6 | Dynein confirm active
CCC(=O)N/C(N)=N/c1nc(C)c2cc(OC)ccc2n1	INS promoter inh 80.0
CC(C)Cn1c([N+](=O)[O-])nc2c1c(=O)[nH]c(=O)n2C	Dynein cargo inh -7.3 (no result: INS promoter inh, Ins promoter up, Autophagy HCS) | Dynein confirm active
O=C(/C=C/c1ccccc1)c1ccc2c(c1)OCCCCO2	none (no result: INS promoter inh)
Cc1c(-c2ccnc3cc(C(=O)O)nn23)cnn1C	Autophagy HCS active
CN1CC=C2C(C#N)=C(N)C(C#N)(C#N)C(Cc3ccccc3)C2C1 (stereo not given)	HSV augment inconclusive, Autophagy HCS inconclusive (no result: Ins promoter up) | Dynein confirm inactive
NC(=O)c1ccc(NC(=O)CSC2=Nc3ccccc3C3CC=NN23)cc1 (stereo not given)	Dynein cargo inh -4.2 | Dynein confirm inactive
CC1CCN(c2ccc(NC(=O)c3cccnc3Cl)cc2)CC1	none
CC(C)(C)C(=O)Cn1nnc(-c2ccc(C(F)(F)F)cc2)n1	none (no result: INS promoter inh, Autophagy HCS)
C=CCN(CC=C)S(=O)(=O)c1ccc(C(=O)Nc2nnc(COC)o2)cc1	Autophagy HCS active (no result: INS promoter inh)
O=C(NC(=S)Nc1ccc(Cc2ccncc2)cc1)c1ccc(F)cc1	none (no result: INS promoter inh)
COc1ccc(S(=O)(=O)CC2(O)CCN(C(=O)CC(C)C)CC2)cc1	none
CCOn1c(=O)c(-c2ccc(OC)cc2)[n+]([O-])c2ccccc21	none (no result: INS promoter inh)
CCCC(=O)OCCNc1cc(Sc2nc3ccccc3[nH]2)c2nonc2c1[N+](=O)[O-]	none
CCN1CCN(CC(=O)Nc2cc(C(F)(F)F)ccc2OCCOC)CC1	none (no result: INS promoter inh, Autophagy HCS)
CCOn1c(=O)c(-c2ccc(OC)c(OC)c2)[n+]([O-])c2ccccc21	Dynein cargo inh -3.74 (no result: Ins promoter up) | Dynein confirm inactive
CCCN1CCN(CCCNC(=S)Nc2ccc(OC)cc2)CC1	none
CCCN(CCC)CCCNC(=S)Nc1ccc2nc(N3CCN(C)CC3)cc(C)c2c1	Autophagy HCS active (no result: INS promoter inh)
COc1ccc(-c2nnn(CC(=O)N3CCN(c4ccccc4OC)CC3)n2)cc1OC	none (no result: INS promoter inh)
Cn1c(=O)[nH]c(=O)c2c1nc([N+](=O)[O-])n2Cc1ccccc1	Dynein cargo inh -4.9 (no result: INS promoter inh, Autophagy HCS) | Dynein confirm active
COc1cccc(C2c3c(C)nn(-c4ccc([N+](=O)[O-])cc4)c3N=C3C(=O)Nc4ccccc4N32)c1 (stereo not given)	Autophagy HCS active (no result: INS promoter inh)
Cc1ccc(Sc2cc(NCCCO)c([N+](=O)[O-])c3nonc23)cc1	none (no result: INS promoter inh, Ins promoter up, Autophagy HCS)
CC(=O)N(C1CC(C)C(C#N)(C#N)C1(C#N)C#N)N(C)C (stereo not given)	Dynein cargo inh -6.8 (no result: INS promoter inh) | Dynein confirm active
CCCCC(CCCC)=N/N=C/c1c(O)n(CC)c2cc(C3=NNC(=O)CC3)ccc12	Autophagy HCS active (no result: Ins promoter up)
CC(=O)c1c(OC(=O)c2ccc(C)cc2)c2ccccc2n1C	INS promoter inh 100.0
COC(=O)c1ccc(COn2nnc3ccccc32)cc1	none
COc1ccc2nc(/N=C(\N)NC(=O)C(C)(C)C)nc(C)c2c1	none (no result: Ins promoter up)
CCC(=O)N1CCN(c2ccc(NC(=S)NC(=O)C(C)C)cc2)CC1	Autophagy HCS active (no result: INS promoter inh)
COc1ccccc1NS(=O)(=O)c1cc([N+](=O)[O-])ccc1N/N=C/c1c[nH]c2ccccc12	Autophagy HCS active (no result: Ins promoter up) | Dynein confirm inactive
CCn1c(=O)c([N+](=O)[O-])c(Cl)c2ccccc21	Dynein cargo inh -6.1 | Dynein confirm active
COc1cccc(CN2CCNC(=O)C2CC(=O)N2CCCCO2)c1OC (stereo not given)	none (no result: INS promoter inh)
COc1cccc(-n2c(=O)c3c(C)c(C(=O)N(C)C)sc3n(CC(=O)NCC3CCCO3)c2=O)c1 (stereo not given)	none
COc1cccc(C(=O)N/N=C/C(Br)=C/c2ccccc2)c1	none (no result: INS promoter inh, Ins promoter up)
O=C1C2CC=C(Cl)CC2C(=O)N1CCC[n+]1cccc2ccccc21 (stereo not given)	none
O=C(Oc1ccccc1/C=C\C(=O)c1cc2ccccc2o1)c1ccccc1	none
Cc1ccc2oc(=O)c3cc(C(=O)N4CCN(C(=O)c5ccco5)CC4)sc3c2c1	none (no result: HSV augment, INS promoter inh)
O=C(NNc1nc(Nc2ccccc2)nc(N2CCOCC2)n1)Nc1ccc(Cl)cc1	none
O=c1c(Cl)c2oc3ccccc3nc-2c2ccccc12	HSV augment inconclusive, Autophagy HCS active (no result: Ins promoter up)
CCN(C(=O)c1coc(=O)c(Br)c1)c1ccc2c(c1)OCO2	Dynein cargo inh -4.8 (no result: Ins promoter up) | Dynein confirm active
O=[N+]([O-])c1ccc(N/N=C/c2c[nH]c3ccccc23)cc1	Autophagy HCS active (no result: Ins promoter up) | Dynein confirm active
COc1cc(OC)c2c(O)c3c(c(-c4c5c(c(O)c6c(OC)cc(OC)cc46)CO[C@@H](C)[C@H]5O)c2c1)[C@H](O)[C@H](C)OC3	Dynein cargo inh -4.51 (no result: INS promoter inh) | Dynein confirm active
Cc1ccc(Nc2nnc(SCC(=O)N(C)C3CCS(=O)(=O)C3)s2)cc1 (stereo not given)	none
N=C1C(c2nc3ccccc3s2)=C(O)CN1Cc1ccccc1	none (no result: Ins promoter up)
CCCOC(=O)c1ccc(NC(=O)c2cc(=O)[nH]c3ccccc23)cc1	none (no result: INS promoter inh, Autophagy HCS)
CN(C)S(=O)(=O)c1ccc2c(c1)c(=O)c(C(=O)N1CCOCC1)cn2C	none (no result: INS promoter inh, Autophagy HCS)
O=c1[nH]cc([N+](=O)[O-])cc1Br	Autophagy HCS active

Source: PubChem (several laboratories)
